Bioassay records deposited in PubChem BioAssay by several laboratories.
A selection: hits, their analogues and other compounds. The true share with any hit is near 1.7%.
CAL PDZ FP-1 – inhibitors of human CAL PDZ peptide binding. AID 504414. 330,000 compounds, 0.02% hits. purified CAL PDZ, TMR-peptide fluorescence polarization, 1 h. inhibition, % at 20 µM. Q9HD26;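 active = highest replicate inhibition of at least 40%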;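 also: plate controls were DMSO neutral control wells for no effect and unlabeled competitor peptide control wells for full effect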
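Test system: tagged CAL PDZ domain / Buffer or medium: sodium phosphate/NaCl buffer pH 7.4 with TCEP, IgG, Thesit / Reagent: TMR-labelled reporter peptide T*-PRC34 bound in PDZ groove / Compound dosing: single point, 20 µM / Schedule: 1 h incubation at room temperature before polarization reading / Technique: fluorescence polarization (mP) / Benchmarks: unlabelled peptide, DMSO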
APOBEC3G inh – blocks human APOBEC3G single-stranded DNA deamination | Q9HC16 | recombinant A3G, ssDNA deamination FAM/TAMRA fluorescence | inhibition, % at 20 µM | 330,000 compounds, 0.28% hits | AID 493012;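 active = inhibition of at least 40% at 20 µM, with no more than 30% in the related APOBEC3A deaminase screen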;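 also: plate controls were DMSO wells with A3G for no effect and wells lacking A3G enzyme for full effect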
Target sequence (Q9HC16 whole entry, looked up): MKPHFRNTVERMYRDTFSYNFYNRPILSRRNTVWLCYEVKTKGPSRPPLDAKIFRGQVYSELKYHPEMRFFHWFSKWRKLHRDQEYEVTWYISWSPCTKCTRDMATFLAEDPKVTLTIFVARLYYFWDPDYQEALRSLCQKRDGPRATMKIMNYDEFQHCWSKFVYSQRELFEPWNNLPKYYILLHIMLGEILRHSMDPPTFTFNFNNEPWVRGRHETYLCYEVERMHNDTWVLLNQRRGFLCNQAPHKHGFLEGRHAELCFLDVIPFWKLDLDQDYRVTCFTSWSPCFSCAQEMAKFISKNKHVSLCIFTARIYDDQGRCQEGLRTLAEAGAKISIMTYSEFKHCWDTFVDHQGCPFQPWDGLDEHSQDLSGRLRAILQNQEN
CAL PDZ FP-2 – inhibitors of human CAL PDZ peptide binding | inhibition, % at 24.9 µM | purified CAL PDZ, TMR-peptide fluorescence polarization, 1 h | 300,000 compounds, 0.92% hits | Q9HD26 | AID 602252;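 active = mean inhibition of at least 30% with at least half of replicates also reaching 30%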;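 also: 0% = DMSO neutral control and 100% = excess unlabeled competitor peptide PRC23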
Keap1 Nrf2 FP – Keap1-Nrf2 (human) interaction inhibition; Keap1 Kelch-Nrf2 peptide fluorescence polarization, 1536-well; inhibition, % at 9.4 µM; 340,000 compounds, 0.15% hits; in the data active = inhibition above about 12%;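 also: human Keap1 Kelch domain with fluorescein labeled Nrf2 9mer peptide probe; 0% = neutral control wells and 100% = peptide positive control; higher means more block of Keap1 binding to Nrf2 peptide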
A3A deaminase – human APOBEC3A DNA deaminase inhibition; recombinant A3A, FAM/TAMRA ssDNA deamination fluorescence; inhibition, % at 20 µM; 330,000 compounds, 0.41% hits;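 active = at least 40% inhibition at 20 µM here, with at most 30% in a related deaminase screen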;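 also: plate controls were A3A with DMSO for no effect and wells lacking A3A enzyme for full effect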
Target sequence (P31941 whole entry, looked up): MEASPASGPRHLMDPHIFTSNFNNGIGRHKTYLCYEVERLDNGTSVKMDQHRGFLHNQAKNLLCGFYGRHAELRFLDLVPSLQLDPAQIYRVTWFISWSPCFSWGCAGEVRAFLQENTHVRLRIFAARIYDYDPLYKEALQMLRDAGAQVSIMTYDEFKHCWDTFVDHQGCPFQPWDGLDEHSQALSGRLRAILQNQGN
LANA DNA inh – blocks KSHV LANA C-terminal domain binding to DNA; MBP-C-LANA/FAM-LBS DNA binding, fluorescence polarization; inhibition, % at 9 µM; 340,000 compounds, 0.078% hits; AID 504423;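 active = highest replicate inhibition at or above 60% at 9 µM, even if other replicates fall short; inactive = all replicates below 60% inhibition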;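 also: 0% = neutral control wells and 100% = 4 µM acridine orange control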
The depositor's hits bear a star; nt = not tested or not shown; + = active, no number.

SMILES	CAL PDZ FP-1	APOBEC3G inh	CAL PDZ FP-2	Keap1 Nrf2 FP	A3A deaminase	LANA DNA inh
CCCn1c(=C(C#N)C#N)s/c(=C2\C=Cc3ccccc3N2CC)c1=O	0	nt	55*	-4	nt	0
COc1ccc(S(=O)(=O)N2CCC(C(=O)Nc3cc(Cl)ccc3N3CCOCC3)CC2)cc1OC	-3	-5	2	2	1	0
CCN(C(=O)CCCC(=O)N(CC)c1ccccc1)c1ccccc1	-1	-5	63*	-2	0	-1
COc1ccccc1CCNC(=O)c1ccc(NC(=O)CC2SC(N3CCCC3)=NC2=O)cc1 (centres undefined)	-2	-2	-6	-3	0	-1
CC(NC(=O)c1ccccc1)C(=O)OCn1nnc2ccccc2c1=O (centres undefined)	-2	-4	3	3	-2	-1
O=C(CNc1ccc2ccccc2c1)N/N=C/c1ccc(C(=O)O)cc1	-2	-7	-3	-3	-1	1
COCC(=O)N1CCC(Oc2ccc(C(=O)NCc3cnc(C)cn3)cc2)CC1	7	-3	57*	-1	6	-2
O=C1C2C3c4ccccc4C(c4ccccc43)C2C(=O)N1Cc1ccco1 (centres undefined)	0	1	-6	-8	0	5
Cc1ccn2c(=O)nc(SCC(=O)N3CCC(Cc4ccccc4)CC3)nc2c1	-2	1	-1	-1	2	0
CCc1nn(C(C)C(=O)N2CCN(c3ccc(OC)cc3)CC2)c(=O)c2cc3occc3n12 (centres undefined)	-2	-5	-2	-2	-4	-2
Cc1ccc(NC(=O)c2cc(NC(=O)/C=C\C(=O)O)ccc2N2CCCCC2)cc1	-3	nt	-3	-2	nt	0
CCOc1ccccc1NC(=O)C1CCCN1S(=O)(=O)c1ccccc1C(F)(F)F (centres undefined)	0	-8	42*	-3	-6	-2
CC(C)(C)C(=O)NC(=S)Nc1cc(C(=O)O)ccc1Cl	-1	-4	1	-3	-4	1
CCOC(=O)c1csc(Nc2nc3ccc(F)cc3s2)n1	0	-6	39*	1	-2	-1
Cc1ccc(C)c(Cn2nc(-c3cc(C)ccc3C)ccc2=O)c1	-1	-9	0	-1	-5	1
O=C(CSc1nc2ccccc2[nH]1)NCC1CCCO1 (centres undefined)	-2	1	40*	1	-1	0
O=C(CSc1ncnc2ccccc12)NCCc1ccccc1	11	-2	45*	2	5	-1
CCN(CC)CCCNC(=O)CN1N=C(c2ccc(OC)cc2)CCC1=O	-6	-3	-2	-2	1	1
O=C1CN2NC(=S)N(c3ccccc3)C2=CN1c1ccc(Cl)cc1	-1	6	115*	0	-2	0
CCOC(CNC(=O)CN1C(=O)COc2ccc(S(=O)(=O)N3CC(C)CC(C)C3)cc21)OCC (centres undefined)	0	-6	nt	-1	-4	-1
c1ccc(-c2ccccc2OCCOCCN2CCc3ccccc3C2)cc1	0	-1	75*	3	3	0
O=C(COC(=O)c1ccc([N+](=O)[O-])s1)Nc1ncc(C(F)(F)F)cc1Cl	1	-7	71*	2	2	0
CC(c1ccccc1)n1c(Cn2ncc3ccccc3c2=O)n[nH]c1=S (centres undefined)	-2	30	11	0	-5	0
COc1cc(OC)c(OC)cc1/C=N/NC(=O)CC1C(=O)NN=C1C (centres undefined)	-4	-3	36*	8	-1	1
CCc1ccc(C(=O)NNC(=O)CCc2nc3ccccc3c(=O)[nH]2)cc1	-3	-10	-3	0	-2	1
SMILES	CAL PDZ FP-1	APOBEC3G inh	CAL PDZ FP-2	Keap1 Nrf2 FP	A3A deaminase	LANA DNA inh
CCOC(=O)C1C(c2ccc(O)c(OC)c2)NC(=S)NC1(O)C(F)(F)F (centres undefined)	-3	-11	-3	-4	0	1
O=C(O)c1ccc(/C=N/NC(=O)c2cc3ccccc3cc2O)cc1	-1	-6	46*	-1	-1	3
CC(=O)NC(Cc1cccc(C)c1)C(=O)NC1CCN(S(=O)(=O)c2ccccc2)CC1 (centres undefined)	-1	1	49*	-3	-5	-1
COc1ccc(OC)c(C(=O)COC(=O)COc2ccccc2F)c1	-4	-2	-3	-3	-1	2
CCOc1ccc(/C=N/OCC(=O)Nc2cc(S(=O)(=O)N3CCOCC3)ccc2OC)cc1	nt	-7	47*	-3	-1	1
COc1cccc(/C=C/C(=O)NCc2cn3cc(Cl)ccc3n2)c1	1	-9	-3	3	0	77*
Nc1c(C(=O)Nc2ccccc2)nnn1-c1ccc2c(c1)OCCO2	-1	-12	80*	-3	1	1
O=C(CSc1nnc(C2CC2)n1Cc1ccccc1)c1ccc(S(=O)(=O)N2CCOCC2)cc1	-1	-3	-5	-3	-2	-2
Cc1nn(C)c(C)c1CN(Cc1nc(CCC(C)C)no1)C(C)C	0	-6	nt	-4	1	1
CCN(c1ccccc1)S(=O)(=O)c1cccc(C(=O)NCC(c2ccc(F)cc2)N2CCOCC2)c1 (centres undefined)	-1	nt	nt	-2	nt	-1
OCC1(CCOc2ccccc2)CCN(Cc2cccn2-c2ncccn2)CC1	-1	-3	56*	2	-5	-2
Cc1ccc(S(=O)(=O)N2CCOCC2)cc1C(=O)N1CCN(S(=O)(=O)c2ccccc2F)CC1	-1	nt	nt	-5	nt	-1
COC(=O)[C@H](C)N(Cc1ccc(Cl)c(Cl)c1)S(=O)(=O)CCN1CCCC1	-1	-1	35*	5	2	1
CCCCn1c(N)c(N(Cc2ccccc2OC)C(=O)C(C)Oc2ccc(Cl)cc2)c(=O)[nH]c1=O (centres undefined)	-3	-3	-2	0	1	-1
O=C(CSc1nnc(CNC(=O)c2ccccc2)o1)c1ccc(Cl)cc1	-1	-9	-7	-1	-2	1
O=C(O)c1ccccc1NS(=O)(=O)c1ccc(N/N=C/c2ccc(O)c(O)c2)c([N+](=O)[O-])c1	-1	nt	5	8	nt	80*
COc1ccc(NC(=O)CN(C)C(=O)c2ccc(NS(=O)(=O)c3ccc(F)cc3)cc2)cc1	-2	-4	-7	0	-2	1
Cc1ccccc1C(=O)NN1CCOCC1	0	-1	82*	-1	2	2
CCn1nc(C)c(CNC(=O)C2CCC(=O)N(CCc3ccc(OC)cc3)C2)c1C (centres undefined)	1	-2	-3	0	0	2
CSCC(O)Cn1ncc2ccccc2c1=O (centres undefined)	-1	5	31*	0	-3	2
COC(=O)c1cc2ccccc2c([N+](=O)[O-])c1O	0	nt	108*	1	nt	0
CC(C)NC(=O)CSc1nnc(CNC(=O)OC(C)(C)C)n1C	0	4	84*	-3	7	1
CCNC(=S)NNC(=O)c1ccncc1	0	-10	68*	-3	-8	0
